The entries come from a sample that favours hits as a whole.
Biofilm kill mix: mixture kills Candida albicans biofilm cells; actives 0.02% (n = 120,000); inhibition, % at 7.6 µM; C. albicans biofilm persisters + clotrimazole, fluorescence viability; primary screen in compound mixtures of four per well;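 further: compounds exposed to preformed 24 h biofilms for 48 h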
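Incubation: 24 h biofilm formation, then 48 h compound exposure, 37 °C | Material: C. albicans biofilms | Buffer or medium: RPMI/MOPS medium, pH 7.0 | Measured by: 2-h Alamar Blue fluorescence, 535/590 nm excitation/emission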
ROMK mod: human ROMK K+ channel modulation, primary screen | B-score at 10 µM | actives 2% (n = 130,000) | AID 1918 | Tet-inducible ROMK, thallium flux fluorescence; actives lie on both sides | P48048;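 active means signal ratio slope over the read window, or its plate-corrected B-score, at least 3 SD from the plate mean, either direction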;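 further: B-score of the F/F0 ratio slope over 7 to 12 s after thallium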
Target sequence (P48048 whole entry, looked up): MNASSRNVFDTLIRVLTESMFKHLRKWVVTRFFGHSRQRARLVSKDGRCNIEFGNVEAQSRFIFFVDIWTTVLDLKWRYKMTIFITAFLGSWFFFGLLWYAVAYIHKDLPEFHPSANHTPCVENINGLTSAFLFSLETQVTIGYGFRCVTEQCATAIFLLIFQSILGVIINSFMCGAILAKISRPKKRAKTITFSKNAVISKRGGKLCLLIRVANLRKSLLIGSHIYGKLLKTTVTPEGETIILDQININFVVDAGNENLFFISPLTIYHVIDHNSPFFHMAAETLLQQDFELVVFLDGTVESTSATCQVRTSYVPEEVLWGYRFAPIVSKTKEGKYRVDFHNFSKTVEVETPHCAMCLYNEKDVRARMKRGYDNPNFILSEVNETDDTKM
ROMK hit retest: human ROMK channel modulation, retest confirmation; actives 54% (n = 3,000); ROMK thallium flux, fluorescence ratio; active compounds read low; shares compounds with ROMK mod; normalized thallium flux (F/F0 slope) at 10 µM;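 active means Flux at 10 µM at least 3 SD below or above vehicle control mean in one or both replicates; inconclusive means no clear call, values can overlap the other calls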
Of the large screens only hits and unclear results are named; the others gave an inactive call (follow-up assays come after a bar, where shown).

CC1CCCCN1C(=O)CN1CCC(c2nc3ccc(Cl)cc3[nH]2)CC1 (stereo unspecified)	none
O=C(NCc1nc2ccccc2[nH]1)c1c(F)c(F)c(F)c(F)c1F	none
CCOC(=O)N1CCN(C(=O)c2cccc(F)c2)CC1	none
CC1(C)[C@@H](O)CC[C@]2(C)C3C(O)C=C4[C@H]5C[C@@](C)(C(=O)O)CC[C@]5(C)CC[C@]4(C)[C@]3(C)CC[C@@H]12 (stereo partly specified)	none (no result: ROMK mod) | ROMK hit retest inactive
CCCNC(=O)c1nnsc1S(=O)c1ccc(Cl)cc1 (stereo unspecified)	ROMK mod -6.4 | ROMK hit retest 0.055
O=C(N/N=C/c1cn(-c2ccccc2)nc1-c1ccc2c(c1)OCCO2)c1ccncc1	none
CC(=O)Cc1nsc(NC(=O)c2ccc(Br)o2)n1	none (no result: ROMK mod)
Cc1ccnc(N2CCC(C(=O)Nc3nnc(C)s3)CC2)n1	none (no result: Biofilm kill mix)
COc1ccc(/C=N/NC(=O)c2ccccc2O)cc1Cn1nnc2ccccc21	none
CC(C)CN=C(NS(=O)(=O)c1ccccc1)C(Cl)(Cl)Cl	none (no result: ROMK mod) | ROMK hit retest 0.05
COC(=O)c1cc2c(C)c(C)c3ccccn3c-2c1C(=O)OC	none (no result: Biofilm kill mix)
COc1ccc(-n2c(Cc3ccccc3)nnc2SCc2ccc([N+](=O)[O-])cc2)cc1	ROMK mod -2.3 | ROMK hit retest 0.06
CCO/N=C(\C)c1c(O)c(CC)c(-c2ccccc2)n(-c2ccccc2)c1=O	none
c1ccc(-n2cc(CNCCc3cscn3)c(-c3ccc4c(c3)OCO4)n2)cc1	ROMK mod -3.1 | ROMK hit retest 0.05
Cc1nn(-c2ccccc2)c(Cl)c1C(=O)NCc1cccs1	none (no result: ROMK mod)
O=C(NNC(=S)NC1CCCCC1)c1ccc2c(c1)OCO2	none (no result: ROMK mod)
CSc1ccccc1OC1CCN(Cc2ccccc2)CC1	none
COC(=O)c1cnn(-c2ccccc2)c1/C=N/NC(=S)Nc1ccccc1	none
O=[N+]([O-])c1ccc(Cl)cc1N1CCCCC1	none
CCc1nnc(NC(=O)C2CCN(c3nc(C)cc(C)n3)CC2)s1	ROMK mod 2.2 (no result: Biofilm kill mix) | ROMK hit retest inactive
Fc1cccc(-c2oncc2-c2nnnn2-c2ccc(Cl)cc2)c1	ROMK mod -7.4 | ROMK hit retest inactive
CCOC(=O)C1(Cc2ccccc2)CCN(Cc2cn[nH]c2-c2ccccc2)CC1	ROMK mod -2.5 | ROMK hit retest 0.056
Cc1cccc(C)c1NC(=O)c1ccc(-c2ccc(Cl)cc2Cl)o1	ROMK mod -2.9 (no result: Biofilm kill mix) | ROMK hit retest 0.052
COc1ccc2oc(=O)c(-c3nc(C)cs3)cc2c1	ROMK mod -5.1 (no result: Biofilm kill mix) | ROMK hit retest inactive
CCOC(=O)c1cc(C(=O)OCC)c(=O)[nH]c1N1CCCC1	none
CCN(CC)S(=O)(=O)c1ccc(Cl)c(OC)c1	none (no result: Biofilm kill mix)
CCN(CC)S(=O)(=O)c1ccc(N2CCCC2)c(NC(=O)Cc2ccccc2)c1	none (no result: ROMK mod)
COc1ccc(NC(=O)c2sc3nc(Cc4ccccc4)cc(C(F)(F)F)c3c2N)cc1OC	none (no result: ROMK mod)
COc1ccc(CN=CC2=C(O)CNC2=O)cc1OC	none (no result: Biofilm kill mix)
COc1cccc(-n2c(SCc3ccccn3)nc3c(c2=O)SCC3)c1	ROMK mod 1.1 | ROMK hit retest inactive
Cc1sc2nc(COC(=O)c3cccc(OC(F)F)c3)[nH]c(=O)c2c1C	none (no result: ROMK mod)
CS(=O)(=O)N1CCc2cc(-c3csc(NC(=O)Cc4cccs4)n3)ccc21	none (no result: Biofilm kill mix, ROMK mod) | ROMK hit retest 0.068
O=C(CSc1nc2[nH]ncc2c(=O)[nH]1)c1ccccc1	none
COc1ccc(/C=N/NC(=O)c2cc(C(C)(C)C)[nH]n2)cc1COc1ccc(F)cc1F	ROMK mod -11 | ROMK hit retest inactive
CCc1ccc(/C=C2\Oc3cc(OC(=O)N4CCOCC4)ccc3C2=O)cc1	none
O=C(/C=C/c1c(Cl)nc2ccccn12)N1CCCCC1	none
CCCN(CCC)S(=O)(=O)c1ccc(Cl)c(OC)c1	ROMK mod -16 | ROMK hit retest inconclusive
COc1ccc(/C=C/C(=O)Nc2ccc(OC)nc2)cc1	none
Cn1c(Cc2cccc3ccccc23)nnc1SCc1ccc([N+](=O)[O-])cc1	none (no result: ROMK mod)
CCOc1ccc2c(c1)/C(=N/N1C(=O)c3ccccc3C1=O)C(=O)N2	none (no result: ROMK mod)
COc1cc(OC)c(NC(=S)NCc2ccccc2)cc1Cl	none
COc1ccc2oc(=O)c(-c3nnc(N)s3)cc2c1	none
CC(=Nc1cccc(O)c1)c1sc2ccccc2c1O	ROMK mod -2.4 (no result: Biofilm kill mix) | ROMK hit retest 0.058
CCCNC(=O)NS(=O)(=O)c1ccc(Cl)cc1	none (no result: ROMK mod)
CCOc1nc(N(C)C)nc(-n2nnc(C(C)=O)c2C)n1	none (no result: Biofilm kill mix)
C=CCN=C(NC#N)SCCc1ccccc1	none (no result: Biofilm kill mix)
OCc1cn(-c2ccccc2)nc1-c1ccc2c(c1)OCCO2	none (no result: Biofilm kill mix)

Compound activity from PubChem.
